Reference: ChEMBL document CHEMBL1781959, “Synthesis and in vitro antitumor activity of substituted quinazoline and quinoxaline derivatives: search for anticancer agent” (Eur J Med Chem, 2011)

What was measured:
Assay type in all cases: functional
[1] = system: COLO 205; assay: Anticancer activity against human COLO205 cells assessed as cell growth promotion at 10^-5 M after 48 hrs by SRB assay relative to control
[2] = system: SK-OV-3; assay: Anticancer activity against human SKOV3 cells assessed as cell growth promotion at 10^-5 M after 48 hrs by SRB assay relative to control
[3] = system: HCT-116; assay: Anticancer activity against human HCT116 cells assessed as cell growth promotion at 10^-5 M after 48 hrs by SRB assay relative to control
[4] = system: SF-268; assay: Anticancer activity against human SF268 cells assessed as cell growth promotion at 10^-5 M after 48 hrs by SRB assay relative to control
[5] = Anticancer activity against human […] cells assessed as cell growth promotion at 10^-5 M after 48 hrs by SRB assay relative to control
[6] = system: HL-60(TB); assay: Anticancer activity against human HL-60(TB) cells assessed as cell growth promotion at 10^-5 M after 48 hrs by SRB assay relative to control
Method in brief: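 NCI-60 single-dose screen: compound at 10^-5 M, 48 h at 37 °C, 5% CO2; cells grown in RPMI 1640 with 5% FBS and 2 mM L-glutamine, pre-incubated 24 h before dosing. Adherent cells fixed with cold TCA; endpoint is sulforhodamine B protein staining. Percent growth of treated cells is reported relative to untreated control.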

[7] = system: UO-31; assay: Anticancer activity against human UO31 cells assessed as cell growth promotion at 10^-5 M after 48 hrs by SRB assay relative to control
[8] = system: RXF 393; assay: Anticancer activity against human RXF393 cells assessed as cell growth promotion at 10^-5 M after 48 hrs by SRB assay relative to control
[9] = system: SN12C; assay: Anticancer activity against human SN12C cells assessed as cell growth promotion at 10^-5 M after 48 hrs by SRB assay relative to control
[10] = system: MDA-MB-435; assay: Anticancer activity against human MDA-MB-435 cells assessed as cell growth promotion at 10^-5 M after 48 hrs by SRB assay relative to control
[11] = system: DU-145; assay: Anticancer activity against human DU145 cells assessed as cell growth promotion at 10^-5 M after 48 hrs by SRB assay relative to control
[12] = system: HCC 2998; assay: Anticancer activity against human HCC2998 cells assessed as cell growth promotion at 10^-5 M after 48 hrs by SRB assay relative to control
[13] = system: M14; assay: Anticancer activity against human M14 cells assessed as cell growth promotion at 10^-5 M after 48 hrs by SRB assay relative to control
[14] = system: SK-MEL-5; assay: Anticancer activity against human SK-MEL-5 cells assessed as cell growth promotion at 10^-5 M after 48 hrs by SRB assay relative to control
[15] = system: IGROV-1; assay: Anticancer activity against human IGROV1 cells assessed as cell growth promotion at 10^-5 M after 48 hrs by SRB assay relative to control
[16] = system: NCI/ADR-RES; assay: Anticancer activity against human NCI/ADR-RES cells assessed as cell growth promotion at 10^-5 M after 48 hrs by SRB assay relative to control
[17] = system: SF-295; assay: Anticancer activity against human SF295 cells assessed as cell growth promotion at 10^-5 M after 48 hrs by SRB assay relative to control
[18] = system: U-251; assay: Anticancer activity against human U251 cells assessed as cell growth promotion at 10^-5 M after 48 hrs by SRB assay relative to control
[19] = system: MOLT-4; assay: Anticancer activity against human MOLT4 cells assessed as cell growth promotion at 10^-5 M after 48 hrs by SRB assay relative to control
[20] = system: MDA-MB-468; assay: Anticancer activity against human MDA-MB-468 cells assessed as cell growth promotion at 10^-5 M after 48 hrs by SRB assay relative to control
[21] = system: UACC-257; assay: Anticancer activity against human UACC257 cells assessed as cell growth promotion at 10^-5 M after 48 hrs by SRB assay relative to control
[22] = system: SK-MEL-28; assay: Anticancer activity against human SK-MEL-28 cells assessed as cell growth promotion at 10^-5 M after 48 hrs by SRB assay relative to control
[23] = system: HT-29; assay: Anticancer activity against human HT-29 cells assessed as cell growth promotion at 10^-5 M after 48 hrs by SRB assay relative to control
[24] = system: SNB-19; assay: Anticancer activity against human SNB19 cells assessed as cell growth promotion at 10^-5 M after 48 hrs by SRB assay relative to control
[25] = system: NCI-H23; assay: Anticancer activity against human NCI-H23 cells assessed as cell growth promotion at 10^-5 M after 48 hrs by SRB assay relative to control
[26] = system: SR; assay: Anticancer activity against human SR cells assessed as cell growth promotion at 10^-5 M after 48 hrs by SRB assay relative to control
[27] = system: HOP-62; assay: Anticancer activity against human HOP62 cells assessed as cell growth promotion at 10^-5 M after 48 hrs by SRB assay relative to control
[28] = system: SF-539; assay: Anticancer activity against human SF539 cells assessed as cell growth promotion at 10^-5 M after 48 hrs by SRB assay relative to control
[29] = system: HCT-15; assay: Anticancer activity against human HCT15 cells assessed as cell growth promotion at 10^-5 M after 48 hrs by SRB assay relative to control
[30] = system: T47D; assay: Anticancer activity against human T47D cells assessed as cell growth promotion at 10^-5 M after 48 hrs by SRB assay relative to control
[31] = system: MCF7; assay: Anticancer activity against human MCF7 cells assessed as cell growth promotion at 10^-5 M after 48 hrs by SRB assay relative to control
[32] = system: KM12; assay: Anticancer activity against human KM12 cells assessed as cell growth promotion at 10^-5 M after 48 hrs by SRB assay relative to control
[33] = Anticancer activity against human Hs 578T cells assessed as cell growth promotion at 10^-5 M after 48 hrs by SRB assay relative to control
[34] = system: ACHN; assay: Anticancer activity against human ACHN cells assessed as cell growth promotion at 10^-5 M after 48 hrs by SRB assay relative to control
[35] = system: K562; assay: Anticancer activity against human K562 cells assessed as cell growth promotion at 10^-5 M after 48 hrs by SRB assay relative to control
[36] = system: SW-620; assay: Anticancer activity against human SW620 cells assessed as cell growth promotion at 10^-5 M after 48 hrs by SRB assay relative to control
[37] = system: OVCAR-8; assay: Anticancer activity against human OVCAR8 cells assessed as cell growth promotion at 10^-5 M after 48 hrs by SRB assay relative to control
[38] = system: NCI-H226; assay: Anticancer activity against human NCI-H226 cells assessed as cell growth promotion at 10^-5 M after 48 hrs by SRB assay relative to control

Row | SMILES | Activity [1] [%] | Activity [2] [%] | Activity [3] [%] | Activity [4] [%] | Activity [5] [%] | Activity [6] [%] | Activity [7] [%] | Activity [8] [%] | Activity [9] [%] | Activity [10] [%] | Activity [11] [%] | Activity [12] [%] | Activity [13] [%] | Activity [14] [%] | Activity [15] [%] | Activity [16] [%] | Activity [17] [%] | Activity [18] [%] | Activity [19] [%] | Activity [20] [%] | also measured
1 | O=C(Nc1ccccc1C(=O)Nc1ccc(/C=C/c2ccc(Cl)cc2)cc1)c1ccccc1 | 124 | 95.35 | 49.35 | 82.84 | 56.24 | 94.11 | 52.88 | 82.15 | 79.73 | 82.15 | 107 | 78.38 | 78.5 | 82.15 | 89.85 | 95.06 | 52.07 | 60.68 | 59.17 | 83.46 | Activity [21]: 94.73%; Activity [22]: 101%; Activity [23]: 89.94%; Activity [24]: 74.25%; Activity [25]: 73.51%; Activity [26]: 81.19%; Activity [27]: 105%; Activity [28]: 91.8%; Activity [29]: 65.81%; Activity [30]: 82.14%; Activity [31]: 82.72%; Activity [32]: 64.38%; Activity [33]: 67.95%; Activity [34]: 82.68%; Activity [35]: 57.81%; Activity [36]: 99.16%; Activity [37]: 88.85%; Activity [38]: 85.77%
2 | O=C(Nc1ccccc1C(=O)Nc1ccc(/C=C/C=C/c2ccccc2)cc1)c1ccccc1 | 121 | 87.56 | 84.74 | 98.17 | 63.43 | 92.43 | 49.85 | 98.83 | 87.79 | 90.52 | 111 | 93.69 | 83.75 | 77.57 | 78.34 | 112 | 58.93 | 95.87 | 77.32 | 81.99 | Activity [21]: 103%; Activity [22]: 107%; Activity [23]: 111%; Activity [24]: 90.58%; Activity [25]: 91.39%; Activity [26]: 70.89%; Activity [27]: 93.96%; Activity [28]: 102%; Activity [29]: 73.53%; Activity [30]: 86.44%; Activity [31]: 100%; Activity [32]: 93.79%; Activity [33]: 80.44%; Activity [34]: 87.29%; Activity [35]: 62.47%; Activity [36]: 107%; Activity [37]: 104%; Activity [38]: 84.69%
3 | O=C(Nc1ccccc1C(=O)Nc1ccc(/C=C/c2ccc(O)cc2)cc1)c1ccccc1 | 101 | 92.69 | 70.71 | 69.03 | 53.22 | 50.34 | 39.29 | 97.37 | 80.93 | 86.41 | 100 | 94.19 | 81.74 | 76.71 | 85.6 | 71.73 | 97.53 | 103 | 44.21 | 77.87 | Activity [21]: 94.49%; Activity [22]: 103%; Activity [23]: 97.64%; Activity [24]: 86.41%; Activity [25]: 91.38%; Activity [26]: 94.97%; Activity [27]: 95.55%; Activity [28]: 81.74%; Activity [29]: 57.75%; Activity [30]: 66.17%; Activity [31]: 77.81%; Activity [32]: 67.28%; Activity [33]: 104%; Activity [34]: 58.96%; Activity [35]: 40.21%; Activity [36]: 101%; Activity [37]: 86.46%; Activity [38]: 79.29%
4 | COc1cc(/C=C/c2ccc(NC(=O)c3ccccc3NC(=O)c3ccccc3)cc2)ccc1O | 115 | 96.53 | 92.7 | 108 | 79.36 | 97.49 | 68.52 | 95.14 | 96.62 | 107 | 108 | 99.7 | 92.83 | 86.16 | 96.3 | 117 | 162 | 103 | 86.81 | 95.39 | Activity [21]: 104%; Activity [22]: 115%; Activity [23]: 121%; Activity [24]: 104%; Activity [25]: 105%; Activity [26]: 106.41%; Activity [27]: 94.69%; Activity [28]: 110%; Activity [29]: 98.82%; Activity [30]: 89.85%; Activity [31]: 96.33%; Activity [32]: 106%; Activity [33]: 100%; Activity [34]: 97.71%; Activity [35]: 96.88%; Activity [36]: 109%; Activity [37]: 105%; Activity [38]: 95.46%
5 | O=C(Nc1ccccc1C(=O)Nc1ccc(/C=C/c2ccc(Cl)cc2)cc1)c1ccco1 | 128 | 116 | 108 | 107 | 120 | 96.67 | 83.88 | 117 | 103 | 101 | 112 | 96.83 | 107 | 105 | 117 | 104 | 122 | 107 | 100 | 108 | Activity [21]: 112%; Activity [22]: 111%; Activity [23]: 103%; Activity [24]: 107%; Activity [25]: 95.98%; Activity [26]: 109%; Activity [27]: 104%; Activity [28]: 97.41%; Activity [29]: 109%; Activity [30]: 106%; Activity [31]: 98.82%; Activity [32]: 110%; Activity [33]: 113%; Activity [34]: 100%; Activity [35]: 95.66%; Activity [36]: 106%; Activity [37]: 100%; Activity [38]: 105%
